Source: PubChem BioAssay AID2097 (Broad Institute, 2009)
Out of some 300,000 compounds screened, about 120 (0.04%) were called active.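 Rule for the calls: active = more than half of replicate wells score below -50%, meaning over 50% inhibition versus plate controls; inconclusive = some replicates but at most half score below -50%; inactive = no replicate scores below -50%.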 For the sample, actives were picked, then their nearest neighbours and some compounds at random.

Biological target: Glycogen synthase kinase-3 beta (Homo sapiens) (UniProt P49841)
Experiment: human GSK3beta kinase inhibitors, primary screen, biochemical, cell-free homogeneous, HTS (AID 2097);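 note: 0% = median DMSO wells and -100% = median GW8510 positive control wells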
Conditions: GST-GSK3beta kinase, ADP-Glo luminescence, 60 min; at 10 µM; hits give low values
How it was run: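 Assay system: GST-fused GSK3beta enzyme, cell-free / Medium: Tris pH 7.5 buffer with MgCl2, DTT, BSA, heparin / Also added: peptide substrate plus 25 µM ATP (final) / Compound: 10 µM single point / Timing: kinase reaction with compound 60 min at room temperature / Detection: ADP-Glo luminescence / Benchmarks: DMSO neutral wells and GW8510 at 20 µM as positive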

Glycogen synthase kinase-3 beta (Homo sapiens), sequence (P49841 whole entry, looked up): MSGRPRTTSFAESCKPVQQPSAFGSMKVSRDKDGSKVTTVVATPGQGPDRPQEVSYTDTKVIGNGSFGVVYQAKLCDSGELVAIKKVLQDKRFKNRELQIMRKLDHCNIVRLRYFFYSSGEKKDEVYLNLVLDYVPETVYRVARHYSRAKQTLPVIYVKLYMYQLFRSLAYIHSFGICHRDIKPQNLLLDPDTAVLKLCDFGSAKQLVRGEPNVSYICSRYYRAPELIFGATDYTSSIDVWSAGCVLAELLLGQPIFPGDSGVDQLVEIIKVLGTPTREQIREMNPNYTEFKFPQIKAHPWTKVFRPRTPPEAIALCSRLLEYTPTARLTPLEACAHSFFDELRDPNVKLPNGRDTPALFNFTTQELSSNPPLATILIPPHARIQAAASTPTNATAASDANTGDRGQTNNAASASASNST

Activity score (negative = inhibition), inactive:
COC(=O)/C(=C\Nc1ccccc1)NC(=O)c1ccc(Cl)cc1Cl 1.73%
COC(=O)c1ccc(CNC(=O)C2CCC(=O)N(Cc3cccc(F)c3)C2)cc1 (stereo not given) -6.3%
O=C(O)C1CCCN1C1=NS(=O)(=O)c2ccccc21 (stereo not given) 1.84%
COc1ccc(NC(=O)C2CCC(CNS(=O)(=O)c3csc(C(N)=O)c3)CC2)cc1OC (stereo not given) 2.83%
COCCCNC(=O)CNC(=S)N(Cc1cc(OC)c(OC)c(OC)c1)C1CCCC1 -1.22%
O=C1COc2ccc(C(=O)COC(=O)C3CC(O)CN3S(=O)(=O)c3ccc(Cl)cc3)cc2N1 (stereo not given) 1.53%
CCCCC(NC(=O)c1cccc(Br)c1)C(=O)O (stereo not given) -0.419%
CCO[C@@H]1OC(C(=O)NC2CC2)=C[C@H](C)[C@H]1CCCO 1.19%
OCCCNc1nc(-c2ccccc2)c2cc(Cl)ccc2n1 0.00658%
Cc1cccc(NC(=O)C2CC(=O)OC23CCCC3)c1 (stereo not given) 2.08%
COC(=O)Nc1ccc(S(=O)(=O)N2CCN(CCN3C(=O)C4C5C=CC(C5)C4C3=O)CC2)cc1 (stereo not given) -3.94%
CC(CCc1ccccc1)NCC(O)c1cccc([N+](=O)[O-])c1 (stereo not given) 0.339%
COc1ccccc1CNC(=O)C1CCN(S(=O)(=O)c2ccc3c(c2)OCCO3)CC1 -1.16%
CC(C)(C)NC(=O)CSC(=Nc1ccccc1F)NC#N 0.51%
O=C(/C=C/c1cccc([N+](=O)[O-])c1)NCCSCc1ccco1 -1%
CCc1cccc(NC(=S)N(CCN(C)C)C2CCN(C(C)C)CC2)c1 1.7%
NNC(=O)c1nnn(-c2nonc2N)c1CN1CCCC1 2.11%
CCN(CC(=O)N1CCCC1)S(=O)(=O)c1ccc(F)cc1 -0.618%
O=C(C1CCN(S(=O)(=O)Cc2ccccc2)CC1)N1CCCc2ccccc21 4.16%
Cc1cc(C)c(OCCN2CC(C)OC(C)C2)c(Br)c1 (stereo not given) -2.1%
Cc1ccc(NC(=O)Cn2cccc2C2=NC(c3ccccc3)CO2)c(C)c1 (stereo not given) -1.16%
CN1C2CCC1/C(=C\c1ccccc1Cl)C(=O)/C2=C\c1ccccc1Cl 0.435%
CCOc1ccc(/C=N/Nc2nncc(-c3ccccc3)n2)cc1OC -0.0724%
C[C@H](NC(=O)[C@@H]1Cc2ccccc2CN1C(=O)OC(C)(C)C)C(=O)NC1CCCC1 0.0958%
O=C1NC(Nc2nc3ccccc3s2)(C(F)(F)F)C(=O)N1C1CCCCC1 (stereo not given) -3.19%
